Results taken from publication PMC5766731 (Clinical Pharmacokinetics, 2017).
Where two headings read alike, the source gives them in different places.

Experiments:
[1] = Part III sex and food effect pharmacokinetics; type: in vivo, human; settings: for AUCt / AUC∞ / C max / CL/F_obs / HL_Lambda_z (terminal half-life) / V z/F_obs / λz: part III, single oral 150 mg, n = 10, mean ± SD
Method in brief: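 Open-label crossover at a single 150 mg oral dose, with at least 14 days washout and an overnight fast of at least 10 h before each dose. Period I: 12 subjects (6 men, 6 women), fasted. Period II: 10 subjects (5 men, 5 women) given a high-fat, roughly 800–1000 calorie breakfast 30 min pre-dose. Drug measured in diluted blood by LC-MS/MS (2–5000 ng/mL). Food effect tested by two-sided t test, α = 0.05.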

Part I safety assessment = type: in vivo, human
Method in brief: (§1)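 Safety monitored under ICH-GCP in each part (single 10–300 mg; alternate-day 100–300 mg; 150 mg fasted/fed crossover). Assessments: adverse events coded with MedDRA version 18.0, clinical examinations, frequent vital signs, 12-lead ECGs, clinical laboratory tests, and continuous ECG for 24 h post-dose in parts I and II. Post-dose vs baseline compared by paired two-sided t test, α = 0.05.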

hemoglobin levels = settings: cited from earlier work
[2] = mice, oral route; cited from earlier work
serum EPO levels = settings: acute pharmacodynamic animal model; cited from earlier work
[3] = Part II urinary recovery of ZYAN1; type: in vivo, human; settings: urine
Method in brief: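 Urine collected pre-dose and over 0–12, 12–24, 24–36 and 36–48 h: after the single dose (10–300 mg, part I) or after each alternate-day dose on Days 1, 3 and 5 (part II). Total volume recorded; 5 mL aliquots stored at –80 ± 10 °C. Acetonitrile precipitation and LC-MS/MS with analog internal standard, urine calibration 2–5000 ng/mL, LLOQ 2 ng/mL. Amount and percentage of dose recovered calculated.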

PHD enzyme = settings: read-out: concentration of drug producing 50% inhibition [IC50]; HepG2 cells, HIF stabilization; cited from earlier work
[4] = beagle dogs, oral route; cited from earlier work
[5] = Part II safety assessment; type: in vivo, human
Method in brief: as §1

Question: What does the source list for O=C(O)CNC(=O)c1c(O)c2ccccc2n(OCC2CC2)c1=O [ZYAN1]?
Answer: AUCt ([1]; Fasting): 71,331.577 ± 25,663.234 h·ng/mL; AUC∞ ([1]; Fasting): 71,696.758 ± 25,837.440 h·ng/mL; C max ([1]; Fasting): 10,352.800 ± 3076.528 ng/mL; CL/F_obs ([1]; Fasting): 2479.865 ± 1333.719 mL/h; HL_Lambda_z (terminal half-life) ([1]; Fasting): 11.048 ± 3.378 h; V z/F_obs ([1]; Fasting): 37,927.046 ± 18,082.141 mL; λz ([1]; Fasting): 0.067 ± 0.015 h⁻¹; AUCt ([1]; Fed (high-fat breakfast)): 59,005.375 ± 16,846.249 h·ng/mL; AUC∞ ([1]; Fed (high-fat breakfast)): 59,561.279 ± 17,228.977 h·ng/mL; C max ([1]; Fed (high-fat breakfast)): 4322.000 ± 1317.961 ng/mL; CL/F_obs ([1]; Fed (high-fat breakfast)): 2801.105 ± 1109.706 mL/h; HL_Lambda_z (terminal half-life) ([1]; Fed (high-fat breakfast)): 11.328 ± 3.691 h; V z/F_obs ([1]; Fed (high-fat breakfast)): 45,070.176 ± 19,928.748 mL; λz ([1]; Fed (high-fat breakfast)): 0.066 ± 0.017 h⁻¹; AUC values, fed vs fasting ([1]; single 150 mg): decreased; mean C max, male vs female subjects ([1]; single 150 mg): not statistically significant; mean t ½, fed vs. fasted ([1]; single 150 mg): similar; exposure, female vs male subjects ([1]; single 150 mg, small group, qualitative): female subjects had a higher exposure than males; Adverse events (Test) (Part I safety assessment; SAD 25 mg panel): Rhinorrhea, right lower wisdom tooth pain, sore throat; Adverse events (Test) (Part I safety assessment; SAD 50 mg panel): Dizziness, headache, chest pain, Diarrhea, upper respiratory tract infection; Adverse events (Test) (Part I safety assessment; SAD 100 mg panel): Dizziness, headache, lethargy, nausea, throat irritation, increase in AST, hyperkalemia; Adverse events (Test) (Part I safety assessment; SAD 200 mg panel): Back pain; drug-related serious adverse events (Part I safety assessment; all study parts): No drug-related serious adverse events were reported; severity of AEs possibly related to study treatment (Part I safety assessment; part I): grade 1; subjects with AEs possibly related to study treatment (Part I safety assessment; part I, nine AEs in six subjects, placebo 21%): 14%; tolerability (Part I safety assessment; single and multiple oral ascending doses): well-tolerated; effective dose for inducing hematopoiesis (hemoglobin levels; alternate dosing pattern for a week): 15 mg/kg; erythropoiesis / hemoglobin levels (hemoglobin levels; repeated dose model, nephrectomized rats and mice): robust increase in erythropoiesis, resulting in normalization of hemoglobin levels; tolerated dose, single-dose study [2]: up to 300 mg/kg; serum EPO levels (serum EPO levels): dose-related increase; Amount recovered [mean ± SD] ([3]; 100 mg, Day 1): 50.13 ± 14.99 mg; Percentage recovered [mean ± SD] ([3]; 100 mg, Day 1): 50.132 ± 14.998%; Amount recovered [mean ± SD] ([3]; 100 mg, Day 3): 41.00 ± 11.07 mg; Percentage recovered [mean ± SD] ([3]; 100 mg, Day 3): 41.001 ± 11.071%; Amount recovered [mean ± SD] ([3]; 100 mg, Day 5): 50.14 ± 12.16 mg; Percentage recovered [mean ± SD] ([3]; 100 mg, Day 5): 50.137 ± 12.160%; Amount recovered [mean ± SD] ([3]; 150 mg, Day 1): 52.77 ± 6.85 mg; Percentage recovered [mean ± SD] ([3]; 150 mg, Day 1): 35.178 ± 4.566%; Amount recovered [mean ± SD] ([3]; 150 mg, Day 3): 54.64 ± 13.35 mg; Percentage recovered [mean ± SD] ([3]; 150 mg, Day 3): 36.427 ± 8.900%; Amount recovered [mean ± SD] ([3]; 150 mg, Day 5): 44.23 ± 8.18 mg; Percentage recovered [mean ± SD] ([3]; 150 mg, Day 5): 29.488 ± 5.453%; Amount recovered [mean ± SD] ([3]; 200 mg, Day 1): 64.95 ± 25.50 mg; Percentage recovered [mean ± SD] ([3]; 200 mg, Day 1): 32.474 ± 12.749%; Amount recovered [mean ± SD] ([3]; 200 mg, Day 3): 66.09 ± 8.74 mg; Percentage recovered [mean ± SD] ([3]; 200 mg, Day 3): 33.044 ± 4.371%; Amount recovered [mean ± SD] ([3]; 200 mg, Day 5): 75.76 ± 12.76 mg; Percentage recovered [mean ± SD] ([3]; 200 mg, Day 5): 37.880 ± 6.381%; Amount recovered [mean ± SD] ([3]; 300 mg, Day 1): 82.97 ± 35.69 mg; Percentage recovered [mean ± SD] ([3]; 300 mg, Day 1): 27.656 ± 11.899%; Amount recovered [mean ± SD] ([3]; 300 mg, Day 3): 92.22 ± 41.92 mg; Percentage recovered [mean ± SD] ([3]; 300 mg, Day 3): 30.741 ± 13.972%; Amount recovered [mean ± SD] ([3]; 300 mg, Day 5): 99.15 ± 34.40 mg; Percentage recovered [mean ± SD] ([3]; 300 mg, Day 5): 33.050 ± 11.466%; IC50 (PHD enzyme): 11.2 µM; tolerated dose, single-dose study [4]: up to 75 mg/kg; Adverse events (Test) ([5]; MAD 150 mg panel): Headache, dizziness; Adverse events (Test) ([5]; MAD 200 mg panel): Nausea, headache, dizziness, diarrhea, phlebitis; Adverse events (Test) ([5]; MAD 300 mg panel): Supra ventricular extrasystoles, abdominal pain, diarrhea, contusion, back pain, dizziness, headache, nasal congestion, phlebitis; Adverse events (Test) ([5]; MSD 100 mg panel (multiple dose)): Headache, dizziness; severity of treatment-related AEs ([5]; part II (ZYAN1 and placebo subjects)): all grade 1 in severity, with the exception of dizziness in two subjects, which was classified as grade 2 in severity; subjects with AEs possibly related to study treatment ([5]; part II, 16 AEs in 11 subjects, placebo 63%): 46%
